≈ marks a conversion by molar mass, not a printed value.
Legend:
HL-60 [1] = assay: Amount of tumor necrosis factor-alpha produced by human leukemia cell line (HL-60) stimulated with 10 nM12-O-tetradecanoylphorbol 13-acetate (TPA) at 0.3 uM, measured by ELISA; type: functional
Method in brief: (§1)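 HL-60 cells (2.5 × 10⁵ in 0.5 mL, i.e. 5 × 10⁵/mL), growing exponentially in RPMI1640 + 10% FBS, were exposed to 10 nM TPA or 50 nM OA together with 0.3 μM test compound for 16 h at 37 °C. Secreted TNF-α was quantified by ELISA and expressed as % of inducer-alone production. Each run was done in duplicate or triplicate (mean taken) and repeated at least three times.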

HL-60 [2] = assay: Inhibition of 50 nM okadaic acid induced tumor necrosis factor-alpha production in human leukemia cell line (HL-60) by 0.3 uM.; type: functional; method in brief: as §1
HL-60 [3] = assay: Tumor necrosis factor-alpha production in human leukemia cell line (HL-60) stimulated with 10 nM 12-O-tetradecanoylphorbol 13-acetate (TPA) at 30 uMolar.; type: functional
Method in brief: (§2)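 HL-60 cells at 5 × 10⁵/mL in RPMI1640 + 10% FBS were co-treated with 30 μM test compound and either 10 nM TPA or 50 nM OA for 16 h at 37 °C. Culture-medium TNF-α was measured by ELISA and expressed as % of inducer-alone control. Cell counts were taken at harvest. Assays were run in duplicate or triplicate (mean taken), at least three times.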

HL-60 [4] = assay: Tumor necrosis factor-alpha production in human leukemia cell line (HL-60) stimulated with 50 nM okadaic acid (OA), at 30 uMolar.; type: functional; method in brief: as §2
WI-38 [5] = assay: The cytotoxicity of the compounds assessed using human embryonic lung fibroblast WI-38 cells at (53 micro M); type: functional, cell-based
Method in brief: (§3)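 WI-38 human embryonic lung fibroblasts (5 × 10³ cells/well) in RPMI1640 + 10% FCS were exposed to graded concentrations of compound for 48 h at 37 °C. Viability was read by WST-1 with 1-methoxy PMS (2 h, 37 °C; absorbance at 450 nm). IC50 was reported in μg/mL, with the μM equivalent in parentheses.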

WI-38 [6] = assay: In vitro cytotoxicity against human embryonic lung fibroblast WI-38 cells.; type: functional, cell-based; method in brief: as §3
WI-38 [7] = assay: The cytotoxicity of the compounds assessed using human embryonic lung fibroblast WI-38 cells at (20 micro M); type: functional, cell-based; method in brief: as §3
HL-60 [8] = assay: Amount of tumor necrosis factor-alpha produced by human leukemia cell line (HL-60) stimulated with 10 nM12-O-tetradecanoylphorbol 13-acetate (TPA) at 0.3 uM, measured by ELISA.; type: functional; method in brief: as §1
WI-38 [9] = assay: The cytotoxicity of the compounds assessed using human embryonic lung fibroblast WI-38 cells at (121 micro M); type: functional, cell-based; method in brief: as §3
WI-38 [10] = assay: The cytotoxicity of the compounds assessed using human embryonic lung fibroblast WI-38 cells at (8 micro M); type: functional, cell-based; method in brief: as §3
WI-38 [11] = assay: The cytotoxicity of the compounds assessed using human embryonic lung fibroblast WI-38 cells at (264 micro M); type: functional, cell-based; method in brief: as §3
WI-38 [12] = assay: The cytotoxicity assessed using human embryonic lung fibroblast WI-38 cells.; type: functional, cell-based; method in brief: as §3
WI-38 [13] = assay: The cytotoxicity of the compounds assessed using human embryonic lung fibroblast WI-38 cells at (148 micro M); type: functional, cell-based; method in brief: as §3
WI-38 [14] = assay: The cytotoxicity of the compounds assessed using human embryonic lung fibroblast WI-38 cells at (39 micro M); type: functional, cell-based; method in brief: as §3
WI-38 [15] = assay: The cytotoxicity of the compounds assessed using human embryonic lung fibroblast WI-38 cells at (136 micro M); type: functional, cell-based; method in brief: as §3

Which “Amount of TNF-alpha” value (HL-60 [1]) does the source give for CC[C@@H](c1ccccc1)N1C(=O)c2c(F)c(F)c(F)c(F)c2C1=O here?
Its value is 235%.

What about the “Amount of TNF-alpha” value (HL-60 [2]) of the same molecule?
The value was 87%.

How did the “Amount of TNF-alpha” value (HL-60 [3]) turn out when CC(C)c1cccc(C(C)C)c1N1C(=O)c2ccc(N)cc2C1=O was run?
The value was 242%.

What about the “Amount of TNF-alpha” value (HL-60 [4]) of the same molecule?
Its value is 28%.

And the IC50 (WI-38 [5])?
Its IC50 is 17.4 µg/mL (≈ 54 µM).

How did the “Amount of TNF-alpha” value (HL-60 [1]) turn out when C[C@@H](C1CCCCC1)N1C(=O)c2c(F)c(F)c(F)c(F)c2C1=O was run?
Its value is 124%.

What about the “Amount of TNF-alpha” value (HL-60 [2]) of the same molecule?
Its value is 65%.

What about the IC50 (WI-38 [6]) of the same molecule?
The IC50 was greater than 100 µg/mL.

With O=C1c2c(F)c(F)c(F)c(F)c2C(=O)N1[C@H]1CCc2ccccc21 as the molecule, how does the “Amount of TNF-alpha” value (HL-60 [1]) read?
The value was 392%.

And the “Amount of TNF-alpha” value (HL-60 [2])?
The value was 98%.

And the IC50 (WI-38 [6])?
The IC50 was greater than 100 µg/mL.

Which “Amount of TNF-alpha” value (HL-60 [3]) does the source give for CCc1cccc(C(C)C)c1N1C(=O)c2ccccc2C1=O here?
Its value is 255%.

And the “Amount of TNF-alpha” value (HL-60 [4])?
The value was 26%.

And the IC50 (WI-38 [7])?
Its IC50 is 6 µg/mL (≈ 20.5 µM).

Which results are given for CC(=O)Nc1ccc([C@H](C)N2C(=O)c3c(F)c(F)c(F)c(F)c3C2=O)cc1?
Amount of TNF-alpha (HL-60 [8]): 268%; Amount of TNF-alpha (HL-60 [2]): 80%

How did the “Amount of TNF-alpha” value (HL-60 [3]) turn out when CC(C)c1cccc(C(C)C)c1N1C(=O)Cc2ccccc2C1=O was run?
Its value is 268%.

What about the “Amount of TNF-alpha” value (HL-60 [4]) of the same molecule?
Its value is 50%.

And the IC50 (WI-38 [6])?
Its IC50 is greater than 100 µg/mL.

What does the source list for CC[C@H](c1ccccc1)N1C(=O)c2c(F)c(F)c(F)c(F)c2C1=O?
Amount of TNF-alpha (HL-60 [1]): 111%; Amount of TNF-alpha (HL-60 [2]): 67%

With CC(C)c1cccc(N2C(=O)c3ccccc3C2=O)c1 as the molecule, how does the “Amount of TNF-alpha” value (HL-60 [3]) read?
Its value is 158%.

And the “Amount of TNF-alpha” value (HL-60 [4])?
The value was 105%.

And the IC50 (WI-38 [6])?
The IC50 was greater than 100 µg/mL.

CC(C)c1cccc(C(C)C)c1N1C(=O)c2ccc([N+](=O)[O-])cc2C1=O was tested. Which “Amount of TNF-alpha” value (HL-60 [3]) did it give?
The value was 683%.

And the “Amount of TNF-alpha” value (HL-60 [4])?
Its value is 54%.

And the IC50 (WI-38 [9])?
The IC50 was 42.7 µg/mL (≈ 121 µM).

What does the source list for C[C@@H](c1cccc2ccccc12)N1C(=O)c2c(F)c(F)c(F)c(F)c2C1=O?
Amount of TNF-alpha (HL-60 [1]): 101%; Amount of TNF-alpha (HL-60 [2]): 101%; IC50 (WI-38 [10]): 2.8 µg/mL (≈ 7.5 µM)

What does the source list for CC(C)c1cccc(C(C)C)c1N1C(=O)c2cccc([N+](=O)[O-])c2C1=O?
Amount of TNF-alpha (HL-60 [3]): 792%; Amount of TNF-alpha (HL-60 [4]): 54%; IC50 (WI-38 [11]): 93.1 µg/mL (≈ 264 µM)

CC(C)c1cccc(C(C)C)c1N1C(=O)c2c(Cl)c(Cl)c(Cl)c(Cl)c2C1=O was tested. Which “Amount of TNF-alpha” value (HL-60 [3]) did it give?
The value was 250%.

What about the “Amount of TNF-alpha” value (HL-60 [4]) of the same molecule?
The value was 19%.

What about the IC50 (WI-38 [6]) of the same molecule?
The IC50 was greater than 100 µg/mL.

O=C1CCC(N2C(=O)c3ccccc3C2=O)C(=O)N1 (stereo not given) [THALIDOMIDE] was tested. Which “Amount of TNF-alpha” value (HL-60 [3]) did it give?
Its value is 135%.

What about the “Amount of TNF-alpha” value (HL-60 [4]) of the same molecule?
Its value is 58%.

What about the IC50 (WI-38 [12]) of the same molecule?
Its IC50 is greater than 100 µg/mL.

Which “Amount of TNF-alpha” value (HL-60 [3]) does the source give for CC(C)c1cccc(C(C)C)c1N1Cc2ccccc2C1=O here?
The value was 214%.

What about the “Amount of TNF-alpha” value (HL-60 [4]) of the same molecule?
The value was 40%.

And the IC50 (WI-38 [13])?
The IC50 was 43.1 µg/mL (≈ 147 µM).

What does the source list for CC(C)c1cccc(C(C)C)c1N1C(=O)c2ccc(O)cc2C1=O?
Amount of TNF-alpha (HL-60 [3]): 153%; Amount of TNF-alpha (HL-60 [4]): 7%; IC50 (WI-38 [14]): 12.7 µg/mL (≈ 39.3 µM)

Which “Amount of TNF-alpha” value (HL-60 [3]) does the source give for CC(C)c1cccc(C(C)C)c1N1C(=O)c2cc3ccccc3cc2C1=O here?
Its value is 144%.

What about the “Amount of TNF-alpha” value (HL-60 [4]) of the same molecule?
The value was 48%.

What about the IC50 (WI-38 [6]) of the same molecule?
Its IC50 is greater than 100 µg/mL.

What does the source list for Cc1cccc(C)c1N1C(=O)c2ccccc2C1=O?
Amount of TNF-alpha (HL-60 [3]): 161%; Amount of TNF-alpha (HL-60 [4]): 40%; IC50 (WI-38 [6]): > 100 µg/mL

How did the “Amount of TNF-alpha” value (HL-60 [3]) turn out when CC(C)c1ccc(N2C(=O)c3ccccc3C2=O)cc1 was run?
Its value is 139%.

What about the “Amount of TNF-alpha” value (HL-60 [4]) of the same molecule?
The value was 33%.

What about the IC50 (WI-38 [6]) of the same molecule?
Its IC50 is greater than 100 µg/mL.

Which “Amount of TNF-alpha” value (HL-60 [3]) does the source give for CCc1cccc(CC)c1N1C(=O)c2ccccc2C1=O here?
Its value is 453%.

And the “Amount of TNF-alpha” value (HL-60 [4])?
Its value is 53%.

And the IC50 (WI-38 [15])?
The IC50 was 38 µg/mL (≈ 136 µM).

Cc1cc(C)cc(N2C(=O)c3ccccc3C2=O)c1 was tested. Which “Amount of TNF-alpha” value (HL-60 [3]) did it give?
Its value is 136%.

And the “Amount of TNF-alpha” value (HL-60 [4])?
The value was 89%.

And the IC50 (WI-38 [6])?
The IC50 was greater than 100 µg/mL.

Which results are given for CC(C)c1cccc(C(C)C)c1N1C(=O)c2c(Br)c(Br)c(Br)c(Br)c2C1=O?
Amount of TNF-alpha (HL-60 [3]): 235%; Amount of TNF-alpha (HL-60 [4]): 3%

With CC(C)c1cccc(C(C)C)c1N1C(=O)c2cccc(O)c2C1=O as the molecule, how does the “Amount of TNF-alpha” value (HL-60 [3]) read?
Its value is 239%.

What about the “Amount of TNF-alpha” value (HL-60 [4]) of the same molecule?
Its value is 64%.

What about the IC50 (WI-38 [6]) of the same molecule?
Its IC50 is greater than 100 µg/mL.

C[C@@H](c1ccc(N)cc1)N1C(=O)c2c(F)c(F)c(F)c(F)c2C1=O was tested. Which “Amount of TNF-alpha” value (HL-60 [1]) did it give?
Its value is 262%.

What about the “Amount of TNF-alpha” value (HL-60 [2]) of the same molecule?
The value was 38%.

Which results are given for CC(C)c1cccc(C(C)C)c1N1C(=O)c2ccccc2C1=O?
Amount of TNF-alpha (HL-60 [3]): 602%; Amount of TNF-alpha (HL-60 [4]): 21%; IC50 (WI-38 [6]): > 100 µg/mL

Source: ChEMBL document CHEMBL1130136, “Novel biological response modifiers: phthalimides with tumor necrosis factor-alpha production-regulating activity” (J Med Chem, 1997)
